Converted amounts (≈) assume the structure as drawn. The source made the active and inactive calls. The calls are words filed in the database; no cut-off is given here.
Key:
[1] = test system: Staphylococcus aureus; experiment: T>MIC for 3-log drop in count in methicillin-resistant Staphylococcus aureus 33815 in in vitro pharmacokinetic model after 24 hrs using 10^6 CFU/ml inoculum; format: functional
[2] = test system: Staphylococcus aureus; experiment: Antibacterial activity against methicillin-resistant Staphylococcus aureus 33820 infected in in vitro pharmacokinetic model assessed as reduction in viable count at 750 mg, iv every 8 hrs measured after 12 hrs using 10^6 CFU/ml inoculum; format: functional
In short: (§1)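 Single-compartment dilutional in vitro PK model, 37°C, stirred, in 10% Mueller-Hinton broth. […] Inoculum 10^6 CFU/ml from a 24-h plate culture was added 45 min before dosing. Viable counts by spiral plating on nutrient agar with β-lactamase neutralization. Log change was taken from time 0; detection limit 10^2 CFU/ml; at least triplicate.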

[3] = test system: Staphylococcus aureus; experiment: Antibacterial activity against methicillin-resistant Staphylococcus aureus 33829 by 10% MH broth method; format: functional
In short: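 MIC by CLSI broth dilution, or by broth dilution in 10% Mueller-Hinton broth at nondoubling dilutions.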

[4] = test system: Staphylococcus aureus; experiment: AUBKC (0 to 24 hrs) in methicillin-resistant Staphylococcus aureus 33827 infected in in vitro pharmacokinetic model at 1500 mg, iv every 8 hrs using 10^6 CFU/ml inoculum; format: functional
In short: (§2)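 Single-compartment dilutional in vitro PK model at 37°C in 10% Mueller-Hinton broth, stirred, flow 132 ml/h. […] Inoculum 10^6 CFU/ml added 45 min before dosing, or 10^8 CFU/ml run overnight. Viable counts with β-lactamase neutralisation. AUBKC by log-linear trapezoidal rule, at least triplicate.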

[5] = test system: Staphylococcus aureus; experiment: Antibacterial activity against methicillin-resistant Staphylococcus aureus 33921 assessed as viable count at 4 times of MIC after 48 hrs using 10^6 CFU/ml inoculum; format: functional, organism-based
[6] = test system: Staphylococcus aureus; experiment: Antibacterial activity against methicillin-resistant Staphylococcus aureus 33827 in in vitro pharmacokinetic model assessed as viable count at 6 times of MIC; format: functional
In short: (§3)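 Population analysis before drug exposure (time 0). Model samples were plated on nutrient agar without drug and with tomopenem at 2×, 4× and 6× MIC (10% MHB MIC), and growth was recorded as log CFU/ml. Detection limit 2 log10.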

[7] = test system: Staphylococcus aureus; experiment: Antibacterial activity against methicillin-resistant Staphylococcus aureus 33820 in in vitro pharmacokinetic model assessed as viable count at 2 times of MIC; format: functional; in short: as §3
[8] = test system: Staphylococcus aureus; experiment: Antibacterial activity against methicillin-resistant Staphylococcus aureus 33815 in in vitro pharmacokinetic model assessed as viable count at 2 times of MIC; format: functional
In short: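 Preexposure population analysis profile: model sample at time zero plated on nutrient agar with tomopenem at multiples of the MIC. Growth counted as log CFU/ml, detection limit 2 log10.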

[9] = test system: Staphylococcus aureus; experiment: Antibacterial activity against methicillin-sensitive Staphylococcus aureus 5956 infected in in vitro pharmacokinetic model assessed as reduction in viable count at 750 mg, iv every 8 hrs measured after 48 hrs using 10^6 CFU/ml inoculum; format: functional
[10] = test system: Staphylococcus aureus; experiment: Antibacterial activity against methicillin-resistant Staphylococcus aureus 33829 in in vitro pharmacokinetic model assessed as viable count at 6 times of MIC; format: functional
In short: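 Preexposure population analysis: time-zero model samples plated on nutrient agar without drug and with drug at multiples of the 10% broth MIC. Growth reported as log CFU/ml, detection limit 2 log10.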

[11] = test system: Staphylococcus aureus; experiment: Antibacterial activity against methicillin-resistant Staphylococcus aureus 33815 infected in in vitro pharmacokinetic model assessed as time required to 99.9% killing at 750 mg, iv every 8 hrs using 10^6 CFU/ml inoculum; format: functional
[12] = test system: Staphylococcus aureus; experiment: T>MIC for 4-log drop in count in methicillin-resistant Staphylococcus aureus 33827 in in vitro pharmacokinetic model after 24 hrs using 10^6 CFU/ml inoculum; format: functional
[13] = test system: Staphylococcus aureus; experiment: Antibacterial activity against methicillin-resistant Staphylococcus aureus 33827 assessed as viable count at 4 times of MIC after 48 hrs using 10^6 CFU/ml inoculum; format: functional, organism-based
[14] = test system: Staphylococcus aureus; experiment: AUBKC (0 to 48 hrs) in methicillin-sensitive Staphylococcus aureus 5956 infected in in vitro pharmacokinetic model at 750 mg, iv every 8 hrs using 10^6 CFU/ml inoculum; format: functional
[15] = test system: Serum; experiment: Drug level in human serum at 700 mg; format: ADME, cell-free
[16] = test system: Staphylococcus aureus; experiment: Antibacterial activity against methicillin-resistant Staphylococcus aureus 33820 by broth dilution method; format: functional
In short: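 Standard CLSI broth dilution MIC.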

[17] = test system: Staphylococcus aureus; experiment: Antibacterial activity against methicillin-resistant Staphylococcus aureus 33820 infected in in vitro pharmacokinetic model assessed as reduction in viable count at 750 mg, iv every 8 hrs measured after 48 hrs using 10^6 CFU/ml inoculum; format: functional; in short: as §1
[18] = test system: Serum; experiment: Drug level in human serum at 1400 mg; format: ADME, cell-free
[19] = test system: Staphylococcus aureus; experiment: Antibacterial activity against methicillin-resistant Staphylococcus aureus 33827 assessed as viable count at 2 times of MIC after 24 hrs using 10^6 CFU/ml inoculum; format: functional, organism-based
[20] = test system: Staphylococcus aureus; experiment: Antibacterial activity against methicillin-resistant Staphylococcus aureus 33815 assessed as viable count at 4 times of MIC after 48 hrs using 10^6 CFU/ml inoculum; format: functional, organism-based
In short: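 Population analysis during tomopenem dose-ranging runs in the in vitro PK model (10^6 CFU/ml, T>MIC 0-100%). […] Growth counted as log CFU/ml, detection limit 2 log10.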

[21] = test system: Staphylococcus aureus; experiment: AUBKC (0 to 24 hrs) in methicillin-resistant Staphylococcus aureus 33922 infected in in vitro pharmacokinetic model at 1500 mg, iv every 8 hrs using 10^6 CFU/ml inoculum; format: functional; in short: as §2
[22] = test system: Staphylococcus aureus; experiment: Antibacterial activity against methicillin-resistant Staphylococcus aureus 33922 in in vitro pharmacokinetic model assessed as viable count at 2 times of MIC; format: functional
[23] = test system: Staphylococcus aureus; experiment: AUBKC (0 to 24 hrs) in methicillin-resistant Staphylococcus aureus 33827 infected in in vitro pharmacokinetic model at 750 mg, iv every 8 hrs using 10^8 CFU/ml inoculum; format: functional; in short: as §2
[24] = test system: Staphylococcus aureus; experiment: Antibacterial activity against methicillin-resistant Staphylococcus aureus 33815 infected in in vitro pharmacokinetic model assessed as reduction in viable count at 750 mg, iv every 8 hrs measured after 48 hrs using 10^8 CFU/ml inoculum; format: functional
In short: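 PK model at 37°C in 10% MHB. […] A 0.5 McFarland suspension (1 ml) was added and the model run overnight to reach 10^8 CFU/ml before dosing. Counts were spiral-plated on nutrient agar with β-lactamase. Change in log CFU/ml was measured from time 0; at least triplicate.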

[25] = test system: Staphylococcus aureus; experiment: AUBKC (0 to 48 hrs) in methicillin-resistant Staphylococcus aureus 33922 infected in in vitro pharmacokinetic model at 1500 mg, iv every 8 hrs using 10^6 CFU/ml inoculum; format: functional; in short: as §2
[26] = test system: Staphylococcus aureus; experiment: T>MIC for 4-log drop in count in methicillin-resistant Staphylococcus aureus 33827 in in vitro pharmacokinetic model after 24 hrs using 10^8 CFU/ml inoculum; format: functional
[27] = test system: Staphylococcus aureus; experiment: Antibacterial activity against methicillin-resistant Staphylococcus aureus 33827 infected in in vitro pharmacokinetic model assessed as time required to 99.9% killing at 1500 mg, iv every 8 hrs using 10^6 CFU/ml inoculum; format: functional
In short: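 Single-compartment dilutional in vitro PK model, 10% Mueller-Hinton broth, 37°C, stirred, dilution 132 ml/h. […] Inoculum 10^6 CFU/ml (added 45 min pre-dose) or 10^8 CFU/ml (run overnight). Viable counts by spiral plating, beta-lactamase neutralization, detection limit 10^2 CFU/ml. At least triplicate.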

C[C@@H](O)[C@H]1C(=O)N2C(C(=O)O)=C(S[C@H]3C[C@@H](C(=O)N4CC[C@H](NC(=O)CNC(=N)N)C4)N(C)C3)[C@H](C)[C@H]12 [TOMOPENEM]
fT>MIC [1]: 17.1%
log10CFU/ml [2]: 3.9
MIC [3]: 0.5 µg/mL (≈ 0.93 µM)
AUBC [4]: 28.1 log10CFU/ml.hr
Activity [5]: Active
log10CFU/ml [6]: <2
log10CFU/ml [7]: 2.3
log10CFU/ml [8]: <2
log10CFU/ml [9]: 4.5
log10CFU/ml [10]: 2.7
Time [11]: 12 h
fT>MIC [12]: 61%
Activity [13]: inactive
AUBC [14]: 27.6 log10CFU/ml.hr
Drug uptake [15]: 44 mg/L
MIC [16]: 16 µg/mL (≈ 29.8 µM)
log10CFU/ml [17]: 4.2
Drug uptake [18]: 100 mg/L
Activity [19]: inactive
Activity [20]: Active
AUBC [21]: 16.9 log10CFU/ml.hr
log10CFU/ml [22]: 8.3
AUBC [23]: 77.4 log10CFU/ml.hr
log10CFU/ml [24]: 5
AUBC [25]: 16.9 log10CFU/ml.hr
fT>MIC [26]: 79.1%
Time [27]: 12 h

— ChEMBL document CHEMBL1255300, “Pharmacodynamics of the antibacterial effect and emergence of resistance to tomopenem, formerly RO4908463/CS-023, in an in vitro pharmacokinetic model of Staphylococcus aureus infection” (Antimicrob Agents Chemother, 2008)
